Drawing on ChEMBL document CHEMBL1157677, “Silicon switch approach in TRPV1 antagonist MK-056 and its analogues” (Bioorg Med Chem, 2010), this text covers EC50, IC50 and Ratio IC50 for nine compounds.

Each structure is given as a SMILES string. pEC50, pIC50: −log10 of the molar value.

For experiment [1], the target named is T1, Transient receptor potential cation channel subfamily V member 1 (Rattus norvegicus, UniProt O35433). Nature of the experiment: Agonist activity at TRPV1 in Sprague-Dawley rat DRG neuron assessed as intracellular 45Ca2+ influx by scintillation counting. Format: functional, cell-based.
The target of experiment [2] is T1, Transient receptor potential cation channel subfamily V member 1. The experiment can be described thus: Antagonist activity at TRPV1 in Sprague-Dawley rat DRG neuron assessed as reduction of capsaicin-stimulated intracellular 45Ca2+ influx by scintillation counting. Type of experiment: functional, cell-based. The essentials: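 Neonatal rat spinal DRG neurons, dissociated with collagenase then trypsin (30 min each, 37 °C), cultured 3 days in horse-serum DME/F12 with C6-glioma-conditioned medium. Neurons were given ⁴⁵Ca²⁺ plus capsaicin with compound for 10 min at room temperature in HEPES (10 mM, pH 7.4) Ca/Mg-free HBSS, then washed and dried.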

In experiment [3] the target is Transient receptor potential cation channel subfamily V member 1 (Rattus norvegicus) (UniProt O35433). Nature of the experiment: Ratio of compound IC50 to ATC-120 IC50 for TRPV1 in Sprague-Dawley rat DRG neuron.
The target is the same in experiment [4]. Nature of the experiment: Ratio of compound IC50 to SC-0030 IC50 for TRPV1 in Sprague-Dawley rat DRG neuron.

The pEC50 is −log10 of the EC50, conventionally taken in molar units. The pIC50 is the IC50 on a negative log10 scale, so that one unit is a factor of ten.

Chain of Transient receptor potential cation channel subfamily V member 1 (Rattus norvegicus) (O35433 whole entry): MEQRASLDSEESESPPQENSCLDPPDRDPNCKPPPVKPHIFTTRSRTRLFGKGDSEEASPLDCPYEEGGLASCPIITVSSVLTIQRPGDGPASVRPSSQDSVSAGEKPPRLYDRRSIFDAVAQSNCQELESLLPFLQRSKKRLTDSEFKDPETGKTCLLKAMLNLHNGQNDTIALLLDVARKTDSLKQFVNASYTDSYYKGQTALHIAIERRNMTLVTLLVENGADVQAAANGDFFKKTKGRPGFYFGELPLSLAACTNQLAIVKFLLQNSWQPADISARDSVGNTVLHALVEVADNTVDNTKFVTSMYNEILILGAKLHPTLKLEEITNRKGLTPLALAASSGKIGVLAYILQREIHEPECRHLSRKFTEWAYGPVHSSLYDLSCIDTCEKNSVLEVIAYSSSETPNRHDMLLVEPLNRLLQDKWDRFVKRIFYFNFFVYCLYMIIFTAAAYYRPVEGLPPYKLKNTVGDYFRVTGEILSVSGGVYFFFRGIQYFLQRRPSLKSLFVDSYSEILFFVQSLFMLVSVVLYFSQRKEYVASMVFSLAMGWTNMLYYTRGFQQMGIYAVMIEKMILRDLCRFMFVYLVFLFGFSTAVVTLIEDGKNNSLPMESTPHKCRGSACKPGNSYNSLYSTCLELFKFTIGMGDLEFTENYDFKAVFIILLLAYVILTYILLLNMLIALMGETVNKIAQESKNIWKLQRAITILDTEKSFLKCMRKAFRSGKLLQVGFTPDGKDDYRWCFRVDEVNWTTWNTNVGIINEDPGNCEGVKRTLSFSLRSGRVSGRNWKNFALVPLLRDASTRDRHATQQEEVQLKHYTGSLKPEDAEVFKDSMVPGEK
T1 sequence (O35433 whole entry): as above

Take `CC[Si](C)(C)c1ccc(CNC(=S)NCc2ccc(NS(C)(=O)=O)cc2)cc1`: in experiment [1], the negative logarithm of the EC50 (pEC50) was < 4.00. Besides, the negative logarithm of the IC50 (pIC50) in experiment [2] is 5.92.

On to `C[C@@H](NC(=S)NCc1ccc(C(C)(C)C)cc1)c1ccc(NS(C)(=O)=O)cc1`, for which, in experiment [1], the pEC50 was < 4.00. For the same compound, the negative logarithm of the IC50 (pIC50) in experiment [2] is 7.30.

With `CC[Si](CC)(CC)c1ccc(CNC(=S)N[C@H](C)c2ccc(NS(C)(=O)=O)cc2)cc1`, in experiment [1], the pEC50 is < 4.00. The pIC50 in experiment [2] is 5.82.

For `C[C@@H](NC(=S)NCc1ccc([Si](C)(C)C)cc1)c1ccc(NS(C)(=O)=O)cc1`, the pEC50 in experiment [1] is < 4.00. For the same compound, the Ratio IC50 in experiment [3] and in experiment [4] was 4 each time. Also, the pIC50 in experiment [2] was 6.68.

As for `C[Si](C)(C)c1ccc(CNC(=S)NCc2ccc(NS(C)(=O)=O)cc2)cc1`, the negative logarithm of the EC50 (pEC50) in experiment [1] is < 4.00. In experiment [2], the pIC50 is 6.82.

Turning to `C[Si](C)(C)c1ccc(CNC(=S)NCc2ccc(NS(C)(=O)=O)c(F)c2)cc1`, the negative logarithm of the EC50 (pEC50) in experiment [1] is < 4.00. Moreover, the Ratio IC50 in experiment [3] and in experiment [4] was 4 throughout. The pIC50 in experiment [2] is 6.80.

Turning to `CC(C)(C)c1ccc(CNC(=S)NCc2ccc(NS(C)(=O)=O)c(F)c2)cc1`, the pEC50 in experiment [1] was < 4.00. Also, in experiment [2], the negative logarithm of the IC50 (pIC50) was 7.40.

Take `CC[Si](C)(C)c1ccc(CNC(=S)N[C@H](C)c2ccc(NS(C)(=O)=O)cc2)cc1`: the negative-log EC50 (pEC50) in experiment [1] is < 4.00. The pIC50 in experiment [2] is 6.17.

As to `CC[Si](CC)(CC)c1ccc(CNC(=S)NCc2ccc(NS(C)(=O)=O)cc2)cc1`, the negative logarithm of the EC50 (pEC50) in experiment [1] is < 4.00. Besides, the negative-log IC50 (pIC50) in experiment [2] is 5.51.
